Reference: ChEMBL document CHEMBL4038284, “Synthesis of novel quinoline-based 4,5-dihydro-1H-pyrazoles as potential anticancer, antifungal, antibacterial and antiprotozoal agents” (Eur J Med Chem, 2017)

Legend:
Type in all cases: functional
SNB-19 = assay: Growth inhibition of human SNB19 cells incubated for 48 hrs by sulforhodamine B assay; conditions: SNB-19, 48 h; for CC50: read-out: LC50 (the source's name)
How it was run: (§1)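 NCI-60 panel cells grown in RPMI-1640 with 5% FBS and 2 mM L-glutamine, preincubated 24 h at 37 °C/5% CO2. Time-zero plates were TCA-fixed at compound addition. DMSO stocks were diluted in medium and tested at five final concentrations (100, 10, 1.0, 0.1, 0.01 µM) for 48 h. Cells were TCA-fixed, stained with SRB and read at 515 nm. GI50 = 50% lower net protein increase versus control.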

K562 = assay: Growth inhibition of human K562 cells incubated for 48 hrs by sulforhodamine B assay; conditions: K562, 48 h; for CC50: read-out: LC50 (the source's name)
How it was run: (§2)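 NCI 60-line screen. Cells in RPMI-1640 with 5% FBS and 2 mM L-glutamine, preincubated 24 h, then time-zero plates TCA-fixed. Compounds from DMSO stocks given at five final concentrations (100, 10, 1.0, 0.1, 0.01 µM) for 48 h at 37 °C, 5% CO2. Cells fixed with 10% TCA, SRB-stained, read at 515 nm. GI50 is the concentration giving 50% lower net protein increase versus control.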

A498 = assay: Growth inhibition of human A498 cells incubated for 48 hrs by sulforhodamine B assay; conditions: A498, 48 h; for CC50: read-out: LC50 (the source's name); how it was run: as §2
SK-OV-3 = assay: Growth inhibition of human SKOV3 cells incubated for 48 hrs by sulforhodamine B assay; conditions: SK-OV-3, 48 h; for CC50: read-out: LC50 (the source's name); how it was run: as §2
MOLT-4 = assay: Growth inhibition of human MOLT4 cells incubated for 48 hrs by sulforhodamine B assay; conditions: MOLT-4, 48 h; for CC50: read-out: LC50 (the source's name); how it was run: as §2
SN12C = assay: Growth inhibition of human SN12C cells incubated for 48 hrs by sulforhodamine B assay; conditions: for CC50: read-out: LC50 (the source's name); how it was run: as §1
HOP-92 = assay: Growth inhibition of human HOP92 cells incubated for 48 hrs by sulforhodamine B assay; conditions: HOP-92, 48 h
How it was run: (§3)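 Five-dose NCI SRB assay at 100, 10, 1.0, 0.1 and 0.01 μM for 48 h at 37 °C, 5% CO2. Medium was RPMI-1640 with 5% FBS and 2 mM glutamine. Time-zero plates were TCA-fixed at compound addition, A515 read after SRB staining. GI50 was solved from [(Ti−Tz)/(C−Tz)]×100 = 50. Values beyond the tested range are given as > or <.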

786-0 = assay: Growth inhibition of human 786-0 cells incubated for 48 hrs by sulforhodamine B assay; conditions: 786-0, 48 h
How it was run: (§4)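 NCI five-dose SRB assay (100, 10, 1.0, 0.1, 0.01 µM) with 48 h exposure in RPMI-1640 with 5% FBS and 2 mM L-glutamine. Cells fixed with TCA and stained with SRB, read at 515 nm. GI50 is the concentration where [(Ti−Tz)/(C−Tz)]×100 = 50.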

OVCAR-4 = assay: Growth inhibition of human OVCAR4 cells incubated for 48 hrs by sulforhodamine B assay; conditions: OVCAR-4, 48 h; for CC50: read-out: LC50 (the source's name); how it was run: as §3
BT-549 = assay: Growth inhibition of human BT549 cells incubated for 48 hrs by sulforhodamine B assay; conditions: BT-549, 48 h; for CC50: read-out: LC50 (the source's name); how it was run: as §4
HOP-62 = assay: Growth inhibition of human HOP62 cells incubated for 48 hrs by sulforhodamine B assay; conditions: HOP-62, 48 h; for CC50: read-out: LC50 (the source's name); how it was run: as §4
M14 = assay: Growth inhibition of human M14 cells incubated for 48 hrs by sulforhodamine B assay; conditions: M14, 48 h; for CC50: read-out: LC50 (the source's name); how it was run: as §3
SW-620 = assay: Growth inhibition of human SW620 cells incubated for 48 hrs by sulforhodamine B assay; conditions: SW-620, 48 h; for CC50: read-out: LC50 (the source's name); how it was run: as §1
CCRF-CEM = assay: Growth inhibition of human CCRF-CEM cells incubated for 48 hrs by sulforhodamine B assay; conditions: for CC50: read-out: LC50 (the source's name); how it was run: as §2
T47D = assay: Growth inhibition of human T47D cells incubated for 48 hrs by sulforhodamine B assay; conditions: for CC50: read-out: LC50 (the source's name); how it was run: as §1
SF-295 = assay: Growth inhibition of human SF295 cells incubated for 48 hrs by sulforhodamine B assay; conditions: SF-295, 48 h; for CC50: read-out: LC50 (the source's name); how it was run: as §3
ACHN = assay: Growth inhibition of human ACHN cells incubated for 48 hrs by sulforhodamine B assay; conditions: for CC50: read-out: LC50 (the source's name); how it was run: as §2
KM12 = assay: Growth inhibition of human KM12 cells incubated for 48 hrs by sulforhodamine B assay; conditions: KM12, 48 h; for CC50: read-out: LC50 (the source's name); how it was run: as §3
HCT-116 = assay: Growth inhibition of human HCT116 cells incubated for 48 hrs by sulforhodamine B assay; conditions: HCT-116, 48 h; how it was run: as §4
Hs-578T = assay: Growth inhibition of human Hs578T cells incubated for 48 hrs by sulforhodamine B assay; conditions: for CC50: read-out: LC50 (the source's name); how it was run: as §3
OVCAR-3 = assay: Growth inhibition of human OVCAR3 cells incubated for 48 hrs by sulforhodamine B assay; conditions: OVCAR-3, 48 h; for CC50: read-out: LC50 (the source's name); how it was run: as §3
HCC 2998 = assay: Growth inhibition of human HCC2998 cells incubated for 48 hrs by sulforhodamine B assay; conditions: HCC 2998, 48 h; for CC50: read-out: LC50 (the source's name); how it was run: as §2
NCI-H226 = assay: Growth inhibition of human NCI-H226 cells incubated for 48 hrs by sulforhodamine B assay; conditions: NCI-H226, 48 h; for CC50: read-out: LC50 (the source's name); how it was run: as §2
Malme-3M = assay: Growth inhibition of human MALME-3M cells incubated for 48 hrs by sulforhodamine B assay; conditions: for CC50: read-out: LC50 (the source's name); how it was run: as §3
SK-MEL-5 = assay: Growth inhibition of human SK-MEL-5 cells incubated for 48 hrs by sulforhodamine B assay; conditions: SK-MEL-5, 48 h; for CC50: read-out: LC50 (the source's name); how it was run: as §2
SR = assay: Growth inhibition of human SR cells incubated for 48 hrs by sulforhodamine B assay; conditions: for CC50: read-out: LC50 (the source's name); how it was run: as §2
COLO 205 = assay: Growth inhibition of human COLO205 cells incubated for 48 hrs by sulforhodamine B assay; conditions: COLO 205, 48 h; for CC50: read-out: LC50 (the source's name); how it was run: as §4
HT-29 = assay: Growth inhibition of human HT-29 cells incubated for 48 hrs by sulforhodamine B assay; conditions: HT-29, 48 h; how it was run: as §3

For `O=CN1N=C(c2ccc(Cl)cc2)CC1c1cccc(Nc2ccnc3cc(Cl)ccc23)c1` (configuration not stated), the GI50 (SNB-19) was 4.19 µM, the CC50 (SNB-19) was > 100 µM and the GI50 (K562) was 0.39 µM. The CC50 (K562) was > 100 µM, the GI50 (A498) was 0.98 µM and the CC50 (A498) was > 100 µM. The GI50 (SK-OV-3) was 2.9 µM, the CC50 (SK-OV-3) was > 100 µM and the GI50 (MOLT-4) was 1.13 µM. The CC50 (MOLT-4) was > 100 µM, the GI50 (SN12C) was 3.99 µM and the CC50 (SN12C) was > 100 µM. The GI50 (HOP-92) was 1.45 µM, the LC50 (concentration giving 50% net cell kill) (HOP-92) was > 100 µM and the GI50 (786-0) was 2.96 µM. For the same molecule, the LC50 (786-0) was 62.7 µM, the GI50 (OVCAR-4) was 0.64 µM and the CC50 (OVCAR-4) was 79.8 µM. The GI50 (BT-549) was 1.78 µM, the CC50 (BT-549) was > 100 µM and the GI50 (HOP-62) was 1.21 µM. For the same molecule, the CC50 (HOP-62) was 70 µM, the GI50 (M14) was 1.55 µM and the CC50 (M14) was > 100 µM. The GI50 (SW-620) was 1.61 µM, the CC50 (SW-620) was > 100 µM and the GI50 (CCRF-CEM) was 1.42 µM. For the same molecule, the CC50 (CCRF-CEM) was > 100 µM, the GI50 (T47D) was 0.82 µM and the CC50 (T47D) was > 100 µM. The GI50 (SF-295) was 0.5 µM, the CC50 (SF-295) was > 100 µM and the GI50 (ACHN) was 2.64 µM. For the same molecule, the CC50 (ACHN) was > 100 µM, the GI50 (KM12) was 1.22 µM and the CC50 (KM12) was > 100 µM. For the same molecule, the GI50 (HCT-116) was 1.2 µM, the LC50 (concentration killing 50% of cells) (HCT-116) was 17.2 µM and the GI50 (Hs-578T) was 3.23 µM. For the same molecule, the CC50 (Hs-578T) was > 100 µM, the GI50 (OVCAR-3) was 1.1 µM and the CC50 (OVCAR-3) was 83.3 µM. The GI50 (HCC 2998) was 3.12 µM, the CC50 (HCC 2998) was > 100 µM and the GI50 (NCI-H226) was 1.87 µM. The CC50 (NCI-H226) was > 100 µM, the GI50 (Malme-3M) was 1.27 µM and the CC50 (Malme-3M) was 76.6 µM. It also gave a GI50 (SK-MEL-5) of 0.54 µM, a CC50 (SK-MEL-5) of 5.05 µM and a GI50 (SR) of 0.4 µM. The CC50 (SR) was > 100 µM, the GI50 (COLO 205) was 1.43 µM and the CC50 (COLO 205) was 21.4 µM. It also gave a GI50 (HT-29) of 1.28 µM and an LC50 (HT-29) of 56.4 µM.
For `COc1ccc(C2=NN(C=O)C(c3cccc(Nc4ccnc5cc(Cl)ccc45)c3)C2)cc1` (configuration not stated), the GI50 (SNB-19) was 5.11 µM, the CC50 (SNB-19) was > 100 µM and the GI50 (K562) was 0.51 µM. The CC50 (K562) was > 100 µM, the GI50 (A498) was 1.35 µM and the CC50 (A498) was > 100 µM. The GI50 (SK-OV-3) was 3.33 µM, the CC50 (SK-OV-3) was > 100 µM and the GI50 (MOLT-4) was 2.37 µM. The CC50 (MOLT-4) was > 100 µM, the GI50 (SN12C) was 4.45 µM and the CC50 (SN12C) was > 100 µM. For the same molecule, the GI50 (HOP-92) was 3.41 µM, the LC50 (concentration giving 50% net cell kill) (HOP-92) was > 100 µM and the GI50 (786-0) was 3.43 µM. For the same molecule, the LC50 (786-0) was 79.8 µM, the GI50 (OVCAR-4) was 1.54 µM and the CC50 (OVCAR-4) was > 100 µM. For the same molecule, the GI50 (BT-549) was 1.93 µM, the CC50 (BT-549) was > 100 µM and the GI50 (HOP-62) was 2.11 µM. The CC50 (HOP-62) was 67.7 µM, the GI50 (M14) was 2.34 µM and the CC50 (M14) was 67.5 µM. For the same molecule, the GI50 (SW-620) was 1.73 µM, the CC50 (SW-620) was > 100 µM and the GI50 (CCRF-CEM) was 2.14 µM. The CC50 (CCRF-CEM) was > 100 µM, the GI50 (T47D) was 1.39 µM and the CC50 (T47D) was > 100 µM. The GI50 (SF-295) was 1.24 µM, the CC50 (SF-295) was > 100 µM and the GI50 (ACHN) was 4.59 µM. The CC50 (ACHN) was > 100 µM, the GI50 (KM12) was 2.18 µM and the CC50 (KM12) was > 100 µM. The GI50 (HCT-116) was 1.84 µM, the LC50 (concentration killing 50% of cells) (HCT-116) was 24.3 µM and the GI50 (Hs-578T) was 3.92 µM. For the same molecule, the CC50 (Hs-578T) was > 100 µM, the GI50 (OVCAR-3) was 1.97 µM and the CC50 (OVCAR-3) was 63.7 µM. The GI50 (HCC 2998) was 11.7 µM, the CC50 (HCC 2998) was > 100 µM and the GI50 (NCI-H226) was 3.13 µM. For the same molecule, the CC50 (NCI-H226) was > 100 µM, the GI50 (Malme-3M) was 2.04 µM and the CC50 (Malme-3M) was > 100 µM. The GI50 (SK-MEL-5) was 0.92 µM, the CC50 (SK-MEL-5) was 17.4 µM and the GI50 (SR) was 0.58 µM. For the same molecule, the CC50 (SR) was > 100 µM, the GI50 (COLO 205) was 2.4 µM and the CC50 (COLO 205) was 60.6 µM. The GI50 (HT-29) was 1.65 µM and the LC50 (HT-29) was 67.4 µM.
